Source: PubChem BioAssay
Sampled rows, rich in hits. Any-hit rate of the full collection: about 5.1%.
ERa coact inh – ERα–SRC-1 coactivator interaction inhibitors, primary screen, biochemical, TR-FRET, ERα LBD, estradiol-bound. Estrogen receptor (Homo sapiens), P03372. TR-FRET ER-alpha LBD / SRC-1 peptide. inhibition, % at 25.6 µM. 86,000 compounds, 1.7% hits. AID 629, 2007; in the data active = inhibition above about 50%;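 also: 0% = receptor plus peptide control and 100% = peptide only without receptor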
ERa coact pot – enhancers of ERα–SRC-1 coactivator binding, primary screen, biochemical, TR-FRET, ERα LBD, low estradiol; coactivator binding (% of control), % at 25.6 µM; 86,000 compounds, 1.3% hits; AID 639, 2007; TR-FRET ERalpha-LBD/SRC-Cy5 coactivator binding, 2 h; 100 = basal binding, no effect; in the data active = activity above about 200%;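 also: binding measured in presence of low estradiol as agonist stimulus; 0% = peptide alone without receptor and 100% = receptor with peptide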
RORA act – activators of orphan receptor RORA, primary screen, cell-based, luminescence | Nuclear receptor ROR-alpha (Homo sapiens), P35398 | CHO-K1 Gal4-RORA LBD luciferase reporter; percent increase over mock-subtracted basal signal | activation, % at 10 µM | 65,000 compounds, 1.5% hits | AID 560, 2006;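 active = activation above the mean of all tested compounds plus 3 SD, cut at about 49% in these data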;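 also: 0% = DMSO-treated RORA cells and 100% = added signal equal to DMSO minus mock-transfected cells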
Target sequence (P35398 whole entry, looked up, the tested form may be a part): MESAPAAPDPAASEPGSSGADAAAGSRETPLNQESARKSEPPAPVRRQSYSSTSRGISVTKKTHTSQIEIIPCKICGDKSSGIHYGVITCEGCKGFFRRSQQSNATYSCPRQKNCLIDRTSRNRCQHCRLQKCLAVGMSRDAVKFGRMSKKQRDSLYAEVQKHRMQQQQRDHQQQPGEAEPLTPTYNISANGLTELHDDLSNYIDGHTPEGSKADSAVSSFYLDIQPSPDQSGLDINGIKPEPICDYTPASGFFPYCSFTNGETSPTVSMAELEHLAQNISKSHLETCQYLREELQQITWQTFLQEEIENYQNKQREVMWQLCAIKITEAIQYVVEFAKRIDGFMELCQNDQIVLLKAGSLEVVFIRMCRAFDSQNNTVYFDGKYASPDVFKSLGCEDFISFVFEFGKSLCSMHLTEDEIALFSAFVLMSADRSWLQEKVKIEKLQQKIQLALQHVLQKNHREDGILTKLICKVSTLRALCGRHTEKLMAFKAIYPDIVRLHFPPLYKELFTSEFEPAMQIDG
SF-1 act – activators of human SF-1, primary screen, cell-based, CHO-K1, Gal4-SF-1 LBD, luciferase luminescence. CHO-K1 Gal4-SF-1 LBD luciferase reporter; % increase over DMSO SF-1-specific signal. activation, % at 10 µM. 65,000 compounds, 1.9% hits;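 active = activation above the mean activation of all tested compounds plus 3 SD, cut at about 50% in these data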
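Test system: transient Gal4-SF-1 LBD reporter, CHO-K1; Amount: 4,000 CHO-K1 cells per well; Doses: 10 µM only; Timing: compound exposure 20 h at 37 °C; Signal: luciferase light emission; Read-out basis: percent activation relative to DMSO median and mock-transfected background; Control set: DMSO negative control and −SF1 background wells; Replicates: one test per compound.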
BAP1 block – inhibitors of BAP1 deubiquitinase, primary screen, biochemical, Ub-AMC fluorescence, kinetic | Ubiquitin carboxyl-terminal hydrolase BAP1 (Homo sapiens), Q92560 | recombinant BAP1, Ub-AMC hydrolysis fluorescence kinetic; stronger effect = lower value | calls only at 20 µM | 72,000 compounds, 0.48% hits | AID 436, 2006;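 active = activity remaining at or below 50% of control, provided the compound also passes the data quality filters; inactive = the rest, including low values that fail the filters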;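 also: 100% = DMSO wells rate and 0% = substrate alone blank rate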
ERb coact inh – inhibitors of ERβ-SRC1 coactivator interaction, primary screen, biochemical, TR-FRET, ERβ LBD, SRC-1 peptide; AID 633, 2007; 86,000 compounds, 1.3% hits; TR-FRET ER-beta LBD / SRC1-Cy5 peptide binding; receptor agonist-loaded with 1 µM estradiol; inhibition, % at 25.6 µM; Estrogen receptor beta (Homo sapiens), Q92731;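 active = compounds whose percent inhibition of the receptor-coactivator binding signal exceeds about 50% in the single-dose screen, limit read from the data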;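 also: 0% = receptor plus peptide wells without compound and 100% = peptide-only wells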
Numbers without * were called inactive; [ ] = dose if it differs, or a comment.

What do the screens show for `COc1ccc(C(=O)Nc2sc3c(c2C(=O)NCc2ccco2)CCCC3)cc1OC`?
ERa coact inh: 9.6; ERa coact pot: 227.9*; ERb coact inh: 10.5

What do the screens show for `CN(C)c1ccc(NS(=O)(=O)c2ccc([N+](=O)[O-])cc2)cc1`?
BAP1 block: inactive

How did COc1cc(C(=O)Nc2ccc3c(c2)OCCO3)ccc1OC(F)F do in these assays?
ERa coact inh: -8.2; ERa coact pot: 108.2; RORA act: 75.5*; SF-1 act: 63.8*; BAP1 block: inactive; ERb coact inh: 2.6

What do the screens show for `COc1ccccc1NC(=O)c1c(NC(=O)c2ccccc2C)sc2c1CCCC2`?
BAP1 block: inactive

How did COC(=O)C(CCCCNC(=O)OCc1ccccc1)NC(=O)CN (configuration not stated) do in these assays?
ERa coact inh: 91.4*[fluorescence artefact?]; ERa coact pot: 114.3; RORA act: -23.6; SF-1 act: 1.3; BAP1 block: inactive; ERb coact inh: -11.0

What do the screens show for `O=C(NCc1ccccn1)C1CCC(=O)N1C1CCCCC1` (configuration not stated)?
ERa coact inh: 82.3*[fluorescence artefact?]; ERa coact pot: 117.9; ERb coact inh: -4.3

What do the screens show for `Cc1ccc(N2C(=O)C(N3C(=O)c4ccc([N+](=O)[O-])cc4C3=O)C2c2ccc3c(c2)OCO3)cc1F` (configuration not stated)?
BAP1 block: inactive

Results for CC(C)(C)c1ccc(S(=O)(=O)N2CCN(C(c3ccccc3)c3ccccc3)CC2)cc1 ?
BAP1 block: inactive

Results for CC1CCCN(c2ccc(C(=O)NCc3cccs3)cn2)C1 (configuration not stated) ?
ERa coact inh: -7.5; ERa coact pot: 120.0; RORA act: 56.3*; SF-1 act: 70.2*; BAP1 block: inactive; ERb coact inh: -0.6

Results for Cc1oc2ccc(OC(=O)c3ccc(Br)cc3)cc2c1C(=O)OC(C)C ?
BAP1 block: inactive

What do the screens show for `O=c1cc(-c2cccc([N+](=O)[O-])c2)c2ccc(OCc3ccc(F)cc3)cc2o1`?
BAP1 block: inactive

What do the screens show for `O=C(Nc1ccn(C2CC(OC(=O)c3ccccc3)C(CO)O2)c(=O)n1)c1ccccc1` (configuration not stated)?
ERa coact inh: -15.7; ERa coact pot: 506.6*[fluorescence artefact?]; RORA act: 21.8; SF-1 act: 4.7; BAP1 block: inactive; ERb coact inh: -9.4

How did Cc1cc(=O)[nH]c(SCCOc2ccccc2)n1 do in these assays?
BAP1 block: inactive

Results for COc1ccc(NC(=O)Nc2nonc2C)cc1 ?
BAP1 block: inactive

Results for COc1cc(C(=O)Nc2ccc3c(c2)OCCO3)ccc1OC(C)C ?
ERa coact inh: -3.8; ERa coact pot: 110.3; RORA act: 45.4; SF-1 act: 54.3*; BAP1 block: inactive; ERb coact inh: 0.1

Results for O=C(NCCc1ccccc1)C1CCN(S(=O)(=O)c2cccnc2)CC1 ?
ERa coact inh: 58.5*[fluorescence artefact?]; ERa coact pot: 114.4; RORA act: -10.1; SF-1 act: 24.1; BAP1 block: inactive; ERb coact inh: -3.4

How did CCCOC(=O)c1cc(-c2ccc(/C=C3/C(=O)N(C)C(=O)C(C#N)=C3C)o2)ccc1Cl do in these assays?
ERa coact inh: 82.7*[fluorescence artefact?]; ERa coact pot: 42.5; ERb coact inh: 67.2*

How did c1ccc(-c2nnc(N3CCN(c4ccccn4)CC3)c3ccccc23)cc1 do in these assays?
ERa coact inh: -2.6; ERa coact pot: 113.1; RORA act: 5.5; SF-1 act: -10.7; BAP1 block: inactive; ERb coact inh: -5.6

Results for Cc1ccc2c(c1)NC(=O)CC(c1ccccc1)=N2 ?
ERa coact inh: 0.2; ERa coact pot: 107.1; ERb coact inh: 6.7

What do the screens show for `CCCOC(=O)c1ccc(NC(=O)c2ccoc2C)cc1`?
RORA act: 41.8; SF-1 act: 63.4*; BAP1 block: inactive

Results for O=C(Nc1cccc(NC(=O)c2ccc(Br)o2)n1)c1ccc(Br)o1 ?
ERa coact inh: 30.3; ERa coact pot: 257.8*[fluorescence artefact?]; RORA act: -13.9; SF-1 act: 4.5; ERb coact inh: 21.6

How did CN(C(=O)c1cccnc1)c1nnc(-c2ccccn2)s1 do in these assays?
ERa coact inh: 2.6; ERa coact pot: 84.6; RORA act: 39.0; SF-1 act: 69.9*; BAP1 block: inactive; ERb coact inh: 0.2

How did N#CCCn1c(SCC(=O)c2c[nH]c3ccccc23)nc2ccccc21 do in these assays?
ERa coact inh: 13.2; ERa coact pot: 116.7; RORA act: -22.8; SF-1 act: -14.5; ERb coact inh: -4.5

How did COC(=O)c1cccc(NC(=O)CSc2nnnn2C)c1 do in these assays?
ERa coact inh: 2.1; ERa coact pot: 106.9; RORA act: 12.0; SF-1 act: 9.0; BAP1 block: inactive; ERb coact inh: 21.8

How did COc1ccc(NC(=O)c2ocnc2C)cc1OC do in these assays?
ERa coact inh: -5.2; ERa coact pot: 111.2; RORA act: 21.0; SF-1 act: 19.9; BAP1 block: inactive; ERb coact inh: -5.9

What do the screens show for `COc1ccc(C=Cc2ccc([N+](=O)[O-])cc2)c(OC)c1`?
BAP1 block: inactive

Results for Cc1ccc(C)n1-c1sccc1C(=O)O ?
ERa coact inh: 71.3*[fluorescence artefact?]; ERa coact pot: 27.4; ERb coact inh: 60.0*
